The sample as a whole holds a higher share of hits than the screen did.
Fh CTSL1 inh – blocks F. hepatica cathepsin L1 in PFM18AAP counter-screen; recombinant F. hepatica cathepsin L1, Z-Leu-Arg-MCA fluorescence; inhibition, % at 5.96 µM; 300,000 tested, 0.49% active;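 active = inhibition above the mean of all tested compounds plus 3 SD, set per screening campaign, cut at about 17% in these data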;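 also: 0% = plate median of test compound wells and 100% = 1 µM Z-Phe-Ala-diazomethylketone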
UPR CHOP act – activators of apoptotic arm of unfolded protein response (CHOP); AID 449763; 330,000 tested, 0.34% active; CHO-CHOP luciferase reporter, UPR activation, luminescence; percent of tunicamycin response over DMSO baseline; activation, % at 10 µM;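 active = at 10 µM dose, activation of 40% or more, normalized to positive control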;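 also: 100% = tunicamycin at 10 µg/mL and 0% = DMSO alone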
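Dosing – one dose, 10 µM in 0.5% DMSO · System – CHO-CHOP cells, stable luciferase reporter of PERK-eIF2a-CHOP signalling · Input – 500 cells/well · Control set – tunicamycin 10 µg/mL final as positive, DMSO-only wells as negative · Timing – 6 h compound treatment, 37 °C · Measure – % activation vs tunicamycin · Technique – luminescence read with Steady-Glo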
XBP1 UPR activ – adaptive UPR (XBP1) activation. CHO-XBP1 luciferase reporter, IRE1-XBP1 UPR activation, luminescence; percent of tunicamycin response, DMSO as zero. activation, % at 20 µM. 330,000 tested, 0.33% active. AID 463104;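 active = versus positive control, 20 µM dose yields 30% or more activation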;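 also: 100% = tunicamycin at 10 µg/mL and 0% = DMSO only wells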
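Assay system: IRE1-XBP1 luciferase reporter CHO line. Input: 1000 cells/well. Buffer or medium: F12 with 10% serum. Doses: 20 µM, 1% DMSO. Times: overnight seeding at 37 °C, 6 h compound treatment at 37 °C. Technique: Steady-Glo luciferase glow luminescence, 10 min after reagent addition.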
UCH37 DUB inh – human UCH37 deubiquitinating enzyme inhibition; AID 588478; Q9Y5K5; inhibition, % (no concentration beside the values); purified proteasome/UCH37, Ub-AMC cleavage fluorescence; 330,000 tested, 0.33% active;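 active = mean inhibition over replicate wells above about 20%, limit read from the data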;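 also: 0% = compound-free wells with enzyme and 100% = wells lacking proteasome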
Target sequence (Q9Y5K5 whole entry, looked up): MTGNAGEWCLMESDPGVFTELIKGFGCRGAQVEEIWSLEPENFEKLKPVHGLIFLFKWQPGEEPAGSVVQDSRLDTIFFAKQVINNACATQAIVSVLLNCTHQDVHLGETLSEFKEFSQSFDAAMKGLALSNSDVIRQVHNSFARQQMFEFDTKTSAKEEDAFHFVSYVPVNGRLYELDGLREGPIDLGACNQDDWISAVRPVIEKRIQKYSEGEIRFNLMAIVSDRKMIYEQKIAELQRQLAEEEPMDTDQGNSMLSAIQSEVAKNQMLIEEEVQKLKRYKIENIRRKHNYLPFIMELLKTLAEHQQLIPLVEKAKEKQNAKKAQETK
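Signal – fluorescence, ex 355 nm, em 460 nm · System – Proteasome-bound UCH37 · Input – 0.15 nM proteasome as dispensed · Timing – 30 min preincubation with enzyme, 25 min cleavage at room temperature · Read-out basis – percent inhibition of cleavage signal versus uninhibited and no-proteasome wells · Medium – Tris-HCl pH 7.4 with ATP-MgCl2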
CHOP inhibitor – CHOP inhibition in unfolded protein response; AID 2732; 220,000 tested, 3.8% active; inhibition, % at 10 µM; CHO-K1 CHOP-promoter luciferase, tunicamycin-induced, 15-18 h;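 active = compounds that reduced the stress-induced luciferase reporter signal by more than about 70% of percent inhibition, limit read from the data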;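 also: 0% = tunicamycin plus vehicle and 100% = wells without tunicamycin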
Active calls of the source: *.

O=C1CSC(=Nc2ccccc2[N+](=O)[O-])N1 was read as Fh CTSL1 inh -3, UPR CHOP act -2, XBP1 UPR activ -1, UCH37 DUB inh 29* and CHOP inhibitor 7.
For Cc1ccn2c(C=NOCc3ccc(F)cc3)c(-c3ccc(Cl)cc3)nc2c1 the results were UCH37 DUB inh -157.
COCCn1c(=NC(=O)CCS(=O)(=O)c2ccccc2)sc2cc(C)ccc21 was read as Fh CTSL1 inh -4, UPR CHOP act 0, XBP1 UPR activ -2 and UCH37 DUB inh -8.
For CCCn1c(CN2CCN(C(=O)OCC)CC2)nc2cc(NC(C)=O)ccc21 the results were Fh CTSL1 inh 2, UPR CHOP act 2, XBP1 UPR activ 1 and UCH37 DUB inh -4.
`COc1ccc(-c2[nH]ncc2N=Nc2ccccc2)cc1` gave Fh CTSL1 inh 8, UPR CHOP act 2, XBP1 UPR activ 2, UCH37 DUB inh 4 and CHOP inhibitor 73*.
O=S(=O)(NCc1cc(-c2ccccc2Cl)no1)c1ccc(Cl)cc1 was read as Fh CTSL1 inh 0, UPR CHOP act 2, XBP1 UPR activ 3, UCH37 DUB inh 2 and CHOP inhibitor 74*.
Screening CC(=NNC(=O)Cc1cccn1C)c1ccco1 returned UCH37 DUB inh 0.
O=C(Oc1cccc2cccnc12)c1ccc(N2C(=O)C3C4CCC(C4)C3C2=O)cc1 (stereo unspecified) was read as Fh CTSL1 inh 1, UPR CHOP act 7, XBP1 UPR activ 4, UCH37 DUB inh 1 and CHOP inhibitor 7.
Cc1cccc(OCC(=O)NCC(=O)NN=Cc2ccc([N+](=O)[O-])cc2)c1 was read as UCH37 DUB inh 3.
Screening C=CCn1c(SCc2ccc(Cl)cc2)nc2cc(C(=O)N3CCC(C(N)=O)CC3)ccc2c1=O returned Fh CTSL1 inh -2, UPR CHOP act 1, XBP1 UPR activ 4, UCH37 DUB inh 3 and CHOP inhibitor 83*.
For Cc1ccc(Cn2cccc2/C=C2/C(=N)N3C=CSC3=NC2=O)cc1 the results were Fh CTSL1 inh 1, UPR CHOP act 3, XBP1 UPR activ 14, UCH37 DUB inh -2 and CHOP inhibitor 94*.
O=C(/C=C/c1ccccc1)N1c2ccccc2Sc2ccc(C(F)(F)F)cc21 was read as Fh CTSL1 inh 1, UPR CHOP act 0, XBP1 UPR activ -3, UCH37 DUB inh 5 and CHOP inhibitor 70*.
CN(C)CCCN(CCCNC(=O)C=NO)Cc1ccccc1 was read as UCH37 DUB inh 6.
Screening O=[N+]([O-])c1c(NCCCO)cc(N2CCCCCC2)c2nonc12 returned Fh CTSL1 inh 7, UPR CHOP act 0, XBP1 UPR activ -2 and UCH37 DUB inh 15.
`Cc1ccc(Nc2c(-c3ccccn3)nc3cccc(C)n23)cc1` gave Fh CTSL1 inh 12, UPR CHOP act 21, XBP1 UPR activ 17, UCH37 DUB inh -1 and CHOP inhibitor 94*.
For CN(C)c1ccc(/C=C(\NC(=O)c2ccccc2)C(=O)N/N=C/c2ccc(C(=O)O)cc2)cc1 the results were Fh CTSL1 inh 3, UPR CHOP act 1 and XBP1 UPR activ -2.
O=[N+]([O-])c1ccc(NN=Cc2sc(N3CCOCC3)nc2-c2ccccc2)c(S(=O)(=O)Nc2ccc(Cl)cc2)c1 was read as UCH37 DUB inh 7.
`NC(=NOC(=O)c1ccc(Cl)cc1[N+](=O)[O-])c1cccnc1` gave UCH37 DUB inh 4.
CCOC(=O)c1cc2sccc2n1Cc1ccccc1 was read as Fh CTSL1 inh 1, UPR CHOP act -1, XBP1 UPR activ 0, UCH37 DUB inh 1 and CHOP inhibitor 80*.
For O=C(C1CCCN1S(=O)(=O)c1ccc(Cl)cc1)N1CCOCC1 (stereo unspecified) the results were Fh CTSL1 inh 1, UPR CHOP act -2, XBP1 UPR activ 0, UCH37 DUB inh 1 and CHOP inhibitor 74*.
For COc1ccc(/C=C2\SC(=S)N(CCCC(=O)NNC(=O)c3ccccc3O)C2=O)cc1 the results were Fh CTSL1 inh 3, UPR CHOP act -8, XBP1 UPR activ -10 and CHOP inhibitor 106*.
For Cc1ccccc1C(=O)NN=Cc1ccncc1 the results were UCH37 DUB inh 4.
O=C(NN=Cc1c[nH]c2ccccc12)c1ccn[nH]1 was read as UCH37 DUB inh 6.
Screening OC(CNCc1ccc(F)cc1)(c1ccc(F)cc1)c1ccc(F)cc1 returned Fh CTSL1 inh -1, UPR CHOP act -1, XBP1 UPR activ -1, UCH37 DUB inh -1 and CHOP inhibitor 72*.
`CC(CC(=O)Nc1ccc2c(c1)OCCO2)=NNC(=O)COc1ccccc1C` gave UCH37 DUB inh 0.
`CCOC(=O)c1c(N)sc2c1CCC(CC)C2` (stereo unspecified) gave Fh CTSL1 inh 0, UPR CHOP act 2, XBP1 UPR activ 1, UCH37 DUB inh 1 and CHOP inhibitor 77*.
`CCOc1ccc(C2Nc3ccc4ccccc4c3-c3c2c(=O)oc2ccccc32)cc1` (stereo unspecified) gave Fh CTSL1 inh 4, UPR CHOP act 5, XBP1 UPR activ 8, UCH37 DUB inh inactive and CHOP inhibitor 81*.
For Cn1c(=O)c2c(nc(CN3CCc4ccccc4C3)n2Cc2cccc(Cl)c2)n(C)c1=O the results were Fh CTSL1 inh 0, UPR CHOP act 3, XBP1 UPR activ -2, UCH37 DUB inh 23* and CHOP inhibitor 47.
Screening Cc1ccccc1NCC(=O)NN=C/C=C/c1cccc([N+](=O)[O-])c1 returned UCH37 DUB inh 3.
`CCN(CC)C(=O)C1CCCN(c2ccc([N+](=O)[O-])cc2C=NNC(=O)c2cccc(O)c2)C1` (stereo unspecified) gave UCH37 DUB inh 1.
Cc1cc(Cl)ccc1OCC(=O)Nc1ccccc1CO was read as Fh CTSL1 inh -1, UPR CHOP act 5, XBP1 UPR activ 4, UCH37 DUB inh -1 and CHOP inhibitor 25.
Screening CCOC(=O)C1=C(C)NC(=S)NC1c1ccc(-c2ccc(Cl)cc2)o1 (stereo unspecified) returned Fh CTSL1 inh 1, UPR CHOP act 1, XBP1 UPR activ -1, UCH37 DUB inh 0 and CHOP inhibitor 72*.
Screening COc1cccc(C=Nn2c(=O)[nH]c3ccccc32)c1OC returned UCH37 DUB inh 4.
O=[N+]([O-])c1ccc(O)c2ncccc12 was read as Fh CTSL1 inh 5, UPR CHOP act 6, XBP1 UPR activ 6, UCH37 DUB inh 6 and CHOP inhibitor 87*.
`C=C(C)Cn1c(SCC(=O)NN=Cc2cccc(O)c2)nc2ccccc2c1=O` gave UCH37 DUB inh 2.

High-throughput results as filed in PubChem.
